{"source": "ChEMBL document CHEMBL1759862", "about": "“Tricyclic compounds containing nonenolizable cyano enones. A novel class of highly potent anti-inflammatory and cytoprotective agents” (J Med Chem, 2011)", "key": {"Rattus norvegicus [1]": {"system": "Rattus norvegicus", "test": "Toxicity in F344 rat assessed as growth rate at 0.3 to 60 umol administered via gavage", "type": "organism-based", "conditions": "in vivo, po", "method_in_brief": "(§1)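 Tolerability was checked in rats in the aflatoxin B1 short-term hepatic tumorigenesis study, dosed at 0.3 to 60 μmol/kg. Growth rate and final body weight were compared with controls not given AFB1.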"}, "Liver [2]": {"system": "Liver", "test": "Antitumor activity against aflatoxin B1-induced tumorigenesis in F344 rat liver assessed as reduction in tumor burden at 10 umol/kg administered via gavage relative to control", "type": "functional", "set-up": "scale not given: the % may be the effect or the level left", "method_in_brief": "(§2)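 Short-term rat model of liver tumorigenesis induced with aflatoxin B1. Test agent was given at 0.3 to 60 μmol/kg. Preneoplastic foci were scored in liver, and tumor burden was expressed against the AFB1-treated positive control group.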"}, "Liver [3]": {"system": "Liver", "test": "Induction of HO-1 expression in CD-1 mouse liver at 1 umol administered via gavage measured after 6 hrs by Western blotting", "type": "functional, tissue-based"}, "[4]": {"biological_target": "NAD(P)H dehydrogenase [quinone] 1 (Mus musculus) (UniProt Q64669)", "sequence (Q64669 whole entry)": "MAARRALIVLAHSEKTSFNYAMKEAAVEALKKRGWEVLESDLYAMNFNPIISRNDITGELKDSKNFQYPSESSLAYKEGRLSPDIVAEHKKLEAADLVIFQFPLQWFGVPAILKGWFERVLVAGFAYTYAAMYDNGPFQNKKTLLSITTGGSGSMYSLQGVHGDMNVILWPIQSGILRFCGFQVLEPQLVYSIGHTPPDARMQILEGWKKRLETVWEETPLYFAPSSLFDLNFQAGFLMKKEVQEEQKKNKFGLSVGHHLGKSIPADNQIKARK", "test": "Induction of NQO1 activity in mouse Hepa-1c1c7 cells after 48 hrs", "type": "cell-based"}, "RAW264.7 [5]": {"system": "RAW264.7", "test": "Antiinflammatory activity in mouse RAW264.7 cells assessed as inhibition of IFN-gamma induced NO production after 24 hrs by Griess reaction", "type": "functional, cell-based", "method_in_brief": "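RAW 264.7 cells exposed to serial concentrations of compound together with IFN-γ (10 ng/mL) for 24 h; NO in supernatants quantified by Griess reaction. IC50 tested over 0.1 pM to 10 μM in 10-fold steps; values averaged from two separate experiments.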"}, "Rattus norvegicus [6]": {"system": "Rattus norvegicus", "test": "Toxicity in F344 rat assessed as effect on body weight at 0.3 to 60 umol administered via gavage", "type": "organism-based", "conditions": "in vivo, po", "method_in_brief": "as §1"}, "Stomach": {"system": "Stomach", "test": "Induction of HO-1 expression in CD-1 mouse stomach at 1 umol administered via gavage measured after 6 hrs by Western blotting", "type": "functional, tissue-based", "method_in_brief": "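Male CD-1 mice, three per group, received 1 μmol of compound in DMSO by gavage. Stomachs were harvested 6 h later, and HO-1 was detected by Western blot of tissue.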"}, "RAW264.7 [7]": {"system": "RAW264.7", "test": "Induction of HO-1 expression in mouse RAW264.7 cells at 100 nM after 6 hrs by Western blotting", "type": "functional, cell-based", "method_in_brief": "(§3)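 RAW 264.7 macrophages were exposed to compound at 10–100 nM for 6 h. HO-1 protein was detected by Western blot of total cell lysates.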"}, "RAW264.7 [8]": {"system": "RAW264.7", "test": "Induction of HO-1 expression in mouse RAW264.7 cells at 10 nM after 6 hrs by Western blotting", "type": "functional, cell-based", "method_in_brief": "as §3"}, "Macrophage [9]": {"system": "Macrophage", "test": "Ratio of CDDO IC50 to compound IC50 for inhibition of IFN-gamma induced NO production in mouse macrophages", "type": "functional"}, "[10]": {"test": "Antiinflammatory activity in CD-1 mouse Macrophage assessed as inhibition of IFN-gamma induced NO production after 48 hrs by Griess reaction", "type": "functional, cell-based"}, "RAW264.7 [11]": {"system": "RAW264.7", "test": "Ratio of CDDO IC50 to compound IC50 for inhibition of IFN-gamma induced NO production in mouse RAW264.7 cells", "type": "functional", "method_in_brief": "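RAW 264.7 cells were co-treated with compound (0.1 pM to 10 μM, 10-fold dilutions) and IFN-γ 10 ng/mL for 24 h. Nitric oxide in supernatants was measured by the Griess reaction. IC50 is the mean of two separate experiments, and the ratio is taken against CDDO's IC50.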"}, "Liver [12]": {"system": "Liver", "test": "Antitumor activity against aflatoxin B1-induced tumorigenesis in F344 rat liver assessed as reduction in tumor burden at 0.3 umol/kg administered via gavage relative to control", "type": "functional", "set-up": "scale not given: the % may be the effect or the level left", "method_in_brief": "as §2"}, "RAW264.7 [13]": {"system": "RAW264.7", "test": "Induction of HO-1 expression in mouse RAW264.7 cells at 300 nM after 6 hrs by Western blotting", "type": "functional, cell-based", "method_in_brief": "(§4)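 RAW cells treated with compound for 6 h (30–300 nM range); HO-1 detected in total cell lysates by Western blot.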"}, "RAW264.7 [14]": {"system": "RAW264.7", "test": "Induction of HO-1 expression in mouse RAW264.7 cells at 30 nM after 6 hrs by Western blotting", "type": "functional, cell-based", "method_in_brief": "as §4"}, "Liver [15]": {"system": "Liver", "test": "Antitumor activity against aflatoxin B1-induced tumorigenesis in F344 rat liver assessed as inhibition of preneoplastic foci formation administered via gavage", "type": "functional, tissue-based", "method_in_brief": "as §2"}, "RAW264.7 [16]": {"system": "RAW264.7", "test": "Inhibition of IFN-gamma induced iNOS expression in mouse RAW264.7 cells at 30 nM after 24 hrs by Western blotting", "type": "functional, cell-based"}, "Liver [17]": {"system": "Liver", "test": "Antitumor activity against aflatoxin B1-induced tumorigenesis in F344 rat liver assessed as reduction in tumor burden at 30 umol/kg administered via gavage", "type": "functional, tissue-based", "method_in_brief": "as §2"}, "Liver [18]": {"system": "Liver", "test": "Antitumor activity against aflatoxin B1-induced tumorigenesis in F344 rat liver assessed as reduction in tumor burden at 60 umol/kg administered via gavage", "type": "functional, tissue-based", "method_in_brief": "as §2"}, "Macrophage [19]": {"system": "Macrophage", "test": "Antiinflammatory activity in CD-1 mouse Macrophage assessed as inhibition of IFN-gamma induced NO production after 48 hrs by Griess reaction in presence of glucocorticoid antagonist mifepristone", "type": "functional, cell-based"}, "RAW264.7 [20]": {"system": "RAW264.7", "test": "Inhibition of IFN-gamma induced iNOS expression in mouse RAW264.7 cells at 300 nM after 24 hrs by Western blotting", "type": "functional, cell-based"}, "[21]": {"test": "Cytotoxicity against CD-1 mouse macrophages at 10 uM", "type": "cell-based", "conditions": "macrophage"}}, "note": "“And” between values parts separate entries of the source, which are not always exact repeats. Identical values can stand only once. The source made the active and inactive calls. The rule behind the calls is not given here."}
{"molecule": "CC1(C)CC[C@]2(C(=O)n3ccnc3)CC[C@]3(C)[C@H](C(=O)C=C4[C@@]5(C)C=C(C#N)C(=O)C(C)(C)[C@@H]5CC[C@]43C)[C@@H]2C1", "values": [{"measurement": "Activity", "setting": "Rattus norvegicus [1]", "result": "Non-toxic"}, {"measurement": "Activity", "setting": "Liver [2]", "result": 99, "unit": "%"}, {"measurement": "Activity", "setting": "Liver [3]", "result": "Active"}, {"measurement": "CD", "setting": "[4]", "result": 3.3, "unit": "nM"}, {"measurement": "IC50", "setting": "RAW264.7 [5]; Mus musculus, RAW264.7, 24 h", "result": 1, "unit": "nM"}, {"measurement": "Activity", "setting": "Rattus norvegicus [6]", "result": "Non-toxic"}, {"measurement": "Activity", "setting": "Stomach", "result": "Active"}]}
{"molecule": "C#C[C@@]12C=C(C#N)C(=O)C=C1[C@]1(C)C=C(C#N)C(=O)C(C)(C)[C@H]1CC2", "values": [{"measurement": "Activity", "setting": "RAW264.7 [7]", "result": "Active"}, {"measurement": "Activity", "setting": "RAW264.7 [8]", "result": "Active"}, {"measurement": "CD", "setting": "[4]", "result": 0.9, "unit": "nM"}, {"measurement": "IC50", "setting": "RAW264.7 [5]; Mus musculus, RAW264.7, 24 h", "result": 1, "unit": "nM"}]}
{"molecule": "CC1(C)C(=O)C(C#N)=C[C@@]2(C)C3=CC(=O)C(C#N)=C[C@@]3(C#C[Si](C)(C)C)CC[C@H]12", "values": [{"measurement": "Activity", "setting": "RAW264.7 [7]", "result": "Active"}, {"measurement": "Activity", "setting": "RAW264.7 [8]", "result": "Active"}, {"measurement": "CD", "setting": "[4]", "result": 2.3, "unit": "nM"}, {"measurement": "IC50", "setting": "RAW264.7 [5]; Mus musculus, RAW264.7, 24 h", "result": 2, "unit": "nM"}]}
{"molecule": "C#C[C@]12C=C(C#N)C(=O)C=C1[C@@]1(C)C=C(C#N)C(=O)C(C)(C)[C@@H]1CC2", "note": "(racemic) [listing 1 of 2 here]", "values": [{"measurement": "Activity", "setting": "Rattus norvegicus [1]", "result": "Non-toxic"}, {"measurement": "Activity", "setting": "Liver [2]", "result": 99, "unit": "%"}, {"measurement": "Ratio", "setting": "Macrophage [9]", "result": 80}, {"measurement": "IC50", "setting": "[10]; Mus musculus, CD-1, Macrophage, 48 h", "result": 0.056, "unit": "nM"}, {"measurement": "Ratio", "setting": "RAW264.7 [11]", "result": 20}, {"measurement": "IC50", "setting": "RAW264.7 [5]; raw264.7", "result": 1, "unit": "nM"}, {"measurement": "Activity", "setting": "Rattus norvegicus [6]", "result": "Non-toxic"}, {"measurement": "Activity", "setting": "Liver [12]", "result": 90, "unit": "%"}]}
{"molecule": "C#C[C@]12C=C(C#N)C(=O)C=C1[C@@]1(C)C=C(C#N)C(=O)C(C)(C)[C@@H]1CC2", "note": "(racemic) [listing 2 of 2 here]", "values": [{"measurement": "Activity", "setting": "RAW264.7 [13]", "result": "Active"}, {"measurement": "Activity", "setting": "RAW264.7 [7]", "result": "Active"}, {"measurement": "Activity", "setting": "RAW264.7 [14]", "result": "Active"}, {"measurement": "inhibition", "setting": "Liver [15]", "result": "Dose-dependent effect"}, {"measurement": "inhibition", "setting": "RAW264.7 [16]", "result": "Active"}, {"measurement": "Activity", "setting": "RAW264.7 [8]", "result": "Active"}, {"measurement": "Activity", "setting": "Liver [17]", "result": "Active"}, {"measurement": "CD", "setting": "[4]", "result": 0.9, "unit": "nM"}, {"measurement": "Activity", "setting": "Liver [18]", "result": "Active"}, {"measurement": "Activity", "setting": "Stomach", "result": "Active"}]}
{"molecule": "CC1(C)C(=O)C(C#N)=C[C@]2(C)C3=CC(=O)C(C#N)=C[C@]3(C#C[Si](C)(C)C)CC[C@@H]12", "note": "(racemic)", "values": [{"measurement": "Activity", "setting": "RAW264.7 [13]", "result": "Active"}, {"measurement": "Activity", "setting": "RAW264.7 [7]", "result": "Active"}, {"measurement": "Activity", "setting": "RAW264.7 [14]", "result": "Active"}, {"measurement": "inhibition", "setting": "RAW264.7 [16]", "result": "Active"}, {"measurement": "Activity", "setting": "RAW264.7 [8]", "result": "Active"}, {"measurement": "CD", "setting": "[4]", "result": 3.5, "unit": "nM"}]}
{"molecule": "CC1(C)C(=O)C(C#N)=C[C@]2(C)C3=CC(=O)C(C#N)=C[C@]3(C)CC[C@@H]12", "note": "(racemic)", "values": [{"measurement": "Activity", "setting": "RAW264.7 [13]", "result": "Active"}, {"measurement": "inhibition", "setting": "Macrophage [19]", "result": "Active"}, {"measurement": "inhibition", "setting": "RAW264.7 [20]", "result": "Active"}, {"measurement": "Activity", "setting": "Liver [3]", "result": "Active"}, {"measurement": "CD", "setting": "[4]", "result": 18, "unit": "nM"}]}
{"molecule": "CC1(C)CC[C@]2(C(=O)O)CC[C@]3(C)[C@H](C(=O)C=C4[C@@]5(C)C=C(C#N)C(=O)C(C)(C)[C@@H]5CC[C@]43C)[C@@H]2C1", "note": "[BARDOXOLONE]", "values": [{"measurement": "Activity", "setting": "[21]", "result": "Non-toxic"}, {"measurement": "IC50", "setting": "[10]; macrophage", "result": "4.3 nM and 0.5 nM"}, {"measurement": "Activity", "setting": "Liver [3]", "result": "inactive"}, {"measurement": "CD", "setting": "[4]", "result": 2.3, "unit": "nM"}, {"measurement": "IC50", "setting": "RAW264.7 [5]; Mus musculus, RAW264.7, 24 h", "result": 17, "unit": "nM"}, {"measurement": "Activity", "setting": "Stomach", "result": "inactive"}]}
